The text below walks through data of ChEMBL document CHEMBL4706538, “Novel pleuromutilin derivatives with substituted 6-methylpyrimidine: Design, synthesis and antibacterial evaluation” (2020).

Test [1] deals with Staphylococcus aureus. In words: Antibacterial activity against Staphylococcus aureus BNCC 337371 infected in Kunming mouse assessed as thickening of alveolar septum and wall at 20 mg/kg, ip measured after 2 days by H and E staining based light microscopic analysis. The class given is functional, organism-based. The following applies: time 2.0 day. An outline of the steps: (§1)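 In neutropenic Kunming mice infected ip with MRSA-337371 and treated ip, lungs were taken after 2 d of treatment. They were fixed in 10% buffered formalin, embedded in paraffin, cut into 4 μm sections, stained with H&E and examined by light microscopy against normal and untreated infected groups.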

The next test deals with Streptococcus agalactiae. Kind of test: Antibacterial activity against Streptococcus agalactiae measured after 18 to 24 hrs by microtiter dilution method. The class given is functional. Particulars: time 18-24 hrs. A digest of the protocol:
(§2)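 Compounds were taken up in 25% DMSO at 64 μg/mL and serially diluted two-fold in water (11 dilutions). Log-phase bacteria grown in MHB were diluted to 10^5-10^6 CFU/mL and mixed 1:1 with the dilutions. Plates were incubated at 37 °C for 18-24 h. MIC was the lowest concentration giving no growth by OD492, averaged over three independent experiments.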

Test [2] has as its system Staphylococcus aureus. Kind of test: Antibacterial activity against Staphylococcus aureus BNCC 337371 infected in Kunming mouse assessed as reduction in bacterial load in kidney at 20 to 40 mg/kg, ip measured after 2 days by colony counting method. The class given is functional, organism-based. The following applies: dose 20-40 mg/kg, time 2.0 day. An outline of the steps:
(§3)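 Kunming mice (SPF, 6-8 weeks) were made neutropenic with ip cyclophosphamide, 150 mg/kg for four days and 100 mg/kg one day before infection. They were infected ip with 0.5 mL of MRSA-337371 at 10^8 CFU/mL. About 1 h later, compound was given ip in 0.5 mL vehicle (DMSO:Tween-80:water 0.5:0.5:9). After 2 d of treatment, lung, kidney and liver were weighed, homogenized in saline, diluted 10-fold, plated on MH agar at 37 °C for 24 h in triplicate, and expressed as CFU/g.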

Test [3] deals with Staphylococcus aureus. In words: Bacteriostatic activity against Staphylococcus aureus BNCC 337371 assessed as reduction in bacterial load incubated for 2 to 24 hrs prior to 10 fold dilution followed by replating on MH agar plate and measured after 24 hrs by time-kill assay. The following applies: time 2-24 hrs. The class given is functional, organism-based. A digest of the protocol: (§4)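 MRSA-337371 was grown in Mueller-Hinton broth at 37 °C for 6 h with shaking, then diluted to about 6×10^5 CFU/mL. It was exposed to 0.5, 1, 2 and 4× MIC. Samples taken at 0, 2, 4, 6, 8, 12 and 24 h were serially diluted 10-fold in 0.9% saline and plated on MH agar at 37 °C for 24 h. Colonies were counted as log10 CFU/mL, in triplicate.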

The subject of test [4] is Staphylococcus aureus. Kind of test: Antibacterial activity against Staphylococcus aureus BNCC 337371 infected in Kunming mouse assessed as reduction in bacterial load in liver at 20 to 40 mg/kg, ip measured after 2 days by colony counting method. Format: functional, organism-based. The following applies: dose 20-40 mg/kg, time 2.0 day. An outline of the steps: as §3
The next test has as its system Pasteurella multocida. In words: Antibacterial activity against Pasteurella multocida CVCC 1659 measured after 18 to 24 hrs by microtiter dilution method. Particulars: time 18-24 hrs. The class given is functional. An outline of the steps: as §2
Another test relates to Escherichia coli. Kind of test: Antibacterial activity against Escherichia coli CICC 10389 measured after 18 to 24 hrs by microtiter dilution method. The following applies: time 18-24 hrs. The class given is functional. An outline of the steps:
as §2

The subject of test [5] is Staphylococcus aureus. Kind of test: Antibacterial activity against Staphylococcus aureus BNCC 337371 infected in Kunming mouse assessed as reduction in bacterial load in lung at 20 to 40 mg/kg, ip measured after 2 days by colony counting method. The class given is functional, organism-based. Particulars: dose 20-40 mg/kg, time 2.0 day. A digest of the protocol: as §3

For test [6], the system named is Streptococcus dysgalactiae. Kind of test: Antibacterial activity against Streptococcus dysgalactiae measured after 18 to 24 hrs by microtiter dilution method. Format: functional. Particulars: time 18-24 hrs. An outline of the steps: as §2
For test [7], the system named is Staphylococcus aureus. Kind of test: Antibacterial activity against Staphylococcus aureus BNCC 337371 measured after 18 to 24 hrs by microtiter dilution method. Format: functional. The following applies: time 18-24 hrs. A digest of the protocol: as §2
Test [8] concerns Staphylococcus aureus. In words: Antibacterial activity against Staphylococcus aureus BNCC 337371 infected in Kunming mouse assessed as reduction in lung tissue damage at 20 to 40 mg/kg, ip measured after 2 days by H and E staining based light microscopic analysis. Format: functional, organism-based. Particulars: dose 20-40 mg/kg, time 2.0 day. An outline of the steps:
as §1

Another test has as its system Enterococcus faecalis. In words: Antibacterial activity against Enterococcus faecalis measured after 18 to 24 hrs by microtiter dilution method. The following applies: time 18-24 hrs. The class given is functional. A digest of the protocol: as §2
In test [9] the test system is Staphylococcus aureus. Kind of test: Antibacterial activity against Staphylococcus aureus ATCC 25923 measured after 18 to 24 hrs by microtiter dilution method. Format: functional. The following applies: time 18-24 hrs. An outline of the steps:
as §2

In test [10] the test system is Staphylococcus epidermidis. In words: Antibacterial activity against Staphylococcus epidermidis ATCC 51625 measured after 18 to 24 hrs by microtiter dilution method. The class given is functional. Particulars: time 18-24 hrs. A digest of the protocol:
as §2

Test [11] has as its system Staphylococcus aureus. In words: Bacteriostatic activity against Staphylococcus aureus BNCC 337371 assessed as reduction in bacterial load at 2 to 4 times MIC incubated for 8 hrs prior to 10 fold dilution followed by replating on MH agar plate and measured after 24 hrs by time-kill assay relative to control. The class given is functional. Particulars: time 32 hrs. A digest of the protocol:
as §4

The subject of test [12] is Staphylococcus aureus. Kind of test: Antibacterial activity against Staphylococcus aureus BNCC 337371 infected in Kunming mouse assessed as reduction in inflammatory cell infiltration in pulmonary interstitium at 40 mg/kg, ip measured after 2 days by H and E staining based light microscopic analysis. The class given is functional, organism-based. Particulars: time 2.0 day. An outline of the steps: as §1

For test [13], the system named is Staphylococcus aureus. Kind of test: Antibacterial activity against Staphylococcus aureus BNCC 337371 infected in ip dosed Kunming mouse assessed as increase in mouse survival measured after 7 days. The class given is functional. The following applies: for ED50: BNCC 337371, ip, 168 h, time 7 day; for Activity: time 7.0 day. An outline of the steps:
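Neutropenic 6-8 week Kunming mice (cyclophosphamide 150 mg/kg ip for four days, then 100 mg/kg one day before inoculation) were infected ip with 0.5 mL MRSA-337371 at 10^8 CFU/mL. About 1 h later they were dosed ip at 5, 8, 15, 25 or 40 mg/kg in DMSO:Tween-80:water 0.5:0.5:9 (10 per group). Mice were observed twice daily, survival was read at day 7, and ED50 was calculated by the Bliss method.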

Test [14] concerns Staphylococcus aureus. Kind of test: Antibacterial activity against Staphylococcus aureus BNCC 337371 infected in Kunming mouse assessed as reduction in infiltration of neutrophils cells at 20 to 40 mg/kg, ip measured after 2 days by H and E staining based light microscopic analysis. Format: functional, organism-based. Particulars: dose 20-40 mg/kg, time 2.0 day. A digest of the protocol:
as §1

The test system of test [15] is Staphylococcus aureus. Kind of test: Antibacterial activity against Staphylococcus aureus BNCC 337371 infected in Kunming mouse assessed as bacterial load in lung at 20 to 40 mg/kg, ip measured after 2 days by colony counting method (reference value: 4.8 log10CFU/ml). Format: functional. Particulars: dose 20-40 mg/kg; time 2 day. A digest of the protocol:
as §3

For test [16], the system named is Staphylococcus aureus. In words: Antibacterial activity against Staphylococcus aureus BNCC 337371 infected in Kunming mouse assessed as reduction in local congestion in lung at 20 to 40 mg/kg, ip measured after 2 days by H and E staining based light microscopic analysis. Format: functional, organism-based. The following applies: dose 20-40 mg/kg, time 2.0 day. A digest of the protocol:
as §1

In brackets after ≈: the same amount, converted by molar mass. Activity calls are given as the source filed them. No cut-off for these calls is given here. Bounds are passed on as bounds.

As for `C=C[C@]1(C)C[C@@H](OC(=O)CSc2nc(C)cc(N3CCCC3)n2)[C@@]2(C)[C@H](C)CC[C@]3(CCC(=O)[C@H]32)[C@@H](C)[C@@H]1O`, the result in the test on Staphylococcus aureus [1], in the test on Staphylococcus aureus [2], in the test on Staphylococcus aureus [5], in the test with Staphylococcus aureus [8] and with Staphylococcus aureus [12] was Active. Further, the MIC (as a rule, the lowest concentration found to suppress growth) is 0.06 µM (≈ 0.0333 µg/mL) against Streptococcus agalactiae; 14.4 µM (≈ 8.01 µg/mL) in the test on Pasteurella multocida; greater than 57.6 µM in the test with Escherichia coli; 0.06 µM (≈ 0.0333 µg/mL) in test [6]; 0.06 µM (≈ 0.0333 µg/mL) against Staphylococcus aureus [7]; 14.4 µM (≈ 8.01 µg/mL) in the test with Enterococcus faecalis. Moreover, the values for the MIC (against Staphylococcus aureus [9]; in test [10]) were 0.06 µM (≈ 0.0333 µg/mL) and 0.11 µM (≈ 0.0611 µg/mL), respectively. Also, the Activity entry in the test with Staphylococcus aureus [3] and in the test with Staphylococcus aureus [13] was “Dose-dependent effect” in each case. Moreover, the outcome with Staphylococcus aureus [4] was inactive. The “fold change (FC)” value in the test with Staphylococcus aureus [11] is given as “>=2”. The ED50 (commonly the midpoint of the dose-response relation) in the test on Staphylococcus aureus [13] is 18 mg/kg.
In the case of `C=C[C@]1(C)C[C@@H](OC(=O)CSCCN(CC)CC)[C@]2(C)[C@H](C)CC[C@]3(CCC(=O)[C@H]32)[C@@H](C)[C@@H]1O` [TIAMULIN], the outcome in the test with Staphylococcus aureus [14] and in the test on Staphylococcus aureus [16] was Active. Further, the MIC worked out at 0.2 µM (≈ 0.0988 µg/mL) against Streptococcus agalactiae; 3.28 µM (≈ 1.62 µg/mL) in the test with Pasteurella multocida; 52.5 µM (≈ 25.9 µg/mL) against Escherichia coli; 0.2 µM (≈ 0.0988 µg/mL) in [6]; 0.82 µM (≈ 0.405 µg/mL) in the test with Staphylococcus aureus [7]; 52.5 µM (≈ 25.9 µg/mL) against Enterococcus faecalis. In addition, the MIC (against Staphylococcus aureus [9]; in test [10]) was 0.82 µM (≈ 0.405 µg/mL) in each case. Moreover, the results for the Activity result in the test with Staphylococcus aureus [3], in the test with Staphylococcus aureus [15] and in the test with Staphylococcus aureus [13] were “Dose-dependent effect”, 1.1 log10CFU/ml and “Dose-dependent effect”, respectively. The result in the test with Staphylococcus aureus [4] was inactive. Also, the “fold change (FC)” value in the test on Staphylococcus aureus [11] came out at 1. In addition, the ED50 with Staphylococcus aureus [13] is 25.9 mg/kg.
As to `C=C[C@]1(C)C[C@@H](OC(=O)CSc2nc(C)cc(N3CCOCC3)n2)[C@@]2(C)[C@H](C)CC[C@]3(CCC(=O)[C@H]32)[C@@H](C)[C@@H]1O`, the MIC against Streptococcus agalactiae was 0.05 µM (≈ 0.0286 µg/mL); in the test with Pasteurella multocida it was 14 µM (≈ 8 µg/mL); in the test on Escherichia coli, greater than 56 µM; in test [6], 0.05 µM (≈ 0.0286 µg/mL); in the test on Staphylococcus aureus [7], 0.11 µM (≈ 0.0629 µg/mL); against Enterococcus faecalis, 14 µM (≈ 8 µg/mL). For the same compound, the MIC (with Staphylococcus aureus [9]; in test [10]) was 0.11 µM (≈ 0.0629 µg/mL) each time. Further, the Activity result in the test on Staphylococcus aureus [3] is “Dose-dependent effect”. Besides, the “fold change (FC)” value with Staphylococcus aureus [11] was “>=2”.
